A selection: hits, their analogues and other compounds. The true share with any hit is near 1.5%.
Rpn11 inh: blocks the human proteasome subunit Rpn11; human 26S proteasome, Ub4-pepOG fluorescence polarization; 20S core pre-blocked with epoxomicin; calls only at 20 µM; actives 0.59% (n = 360,000);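 active means inhibition at 20 µM, scaled to each plate's controls, above about 33%, limit read from the data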
CSN inh: inhibitors of human CSN-mediated cullin deneddylation | AID 651999 | Purified CSN, SCF-Nedd8-OG deneddylation, fluorescence polarization | actives 0.38% (n = 360,000) | Q92905 | inhibition, % at 12.5 µM;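 active means pattern-corrected inhibition above about 35%, with an unprinted fluorescence ratio check between 0.5 and 1.5, limit read from the data, passing the limit was not always enough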
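Assay system: Purified human Csn5 enzyme expressed in HEK293T cells | Amount: Enzyme 0.24 nM | Measured by: Fluorescence polarization readout | Medium: Tris/NaCl/DTT buffer, pH 7.5 | Compound dosing: One concentration, 12.5 µM, 0.25% DMSO | Times: 90 min incubation of compound, enzyme and substrate at room temperature | Control set: no-enzyme wells high, enzyme-with-substrate wells low | Read-out: % inhibition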
HNF4A DNA FP: change in binding of human HNF4 alpha to DNA. activity change, % at 10 µM. AID 1224865. actives 0.3% (n = 360,000). HNF4a-FITC DNA binding, fluorescence polarization, 1 h. P41235; in the data active means activity change above about 30%, passing the limit was not always enough
Target sequence (P41235 whole entry, looked up): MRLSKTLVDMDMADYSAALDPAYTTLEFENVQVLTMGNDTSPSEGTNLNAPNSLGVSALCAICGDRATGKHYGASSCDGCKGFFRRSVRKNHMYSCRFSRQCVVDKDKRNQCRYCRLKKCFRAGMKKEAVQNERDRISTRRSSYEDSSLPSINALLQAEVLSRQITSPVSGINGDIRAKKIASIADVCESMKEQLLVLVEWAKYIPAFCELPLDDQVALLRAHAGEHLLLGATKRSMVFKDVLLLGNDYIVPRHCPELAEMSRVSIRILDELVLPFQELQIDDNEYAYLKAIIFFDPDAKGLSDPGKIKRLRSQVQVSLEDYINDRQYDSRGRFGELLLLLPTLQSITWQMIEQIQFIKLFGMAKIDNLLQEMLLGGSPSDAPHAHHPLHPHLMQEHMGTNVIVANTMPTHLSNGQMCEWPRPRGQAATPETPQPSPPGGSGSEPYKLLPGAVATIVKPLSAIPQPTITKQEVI
TPT1 inhibitor: inhibitors of Candida albicans tRNA 2'-phosphotransferase TPT1; recombinant caTPT1, FP RNA substrate dephosphorylation; inhibition, % at 5 µM; actives 0.81% (n = 300,000); AID 1962;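 active means inhibition above the mean of all tested compounds plus 3 SD, set per screening campaign, cut at about 24% in these data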
TPT1 inh confirm: confirmation of Candida albicans TPT1 inhibitors; inhibition, % at 5 µM; shares compounds with TPT1 inhibitor; actives 74% (n = 2,400); AID 2149; recombinant caTPT1, fluorescence polarization, RNase T1 coupled;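 active means inhibition above the primary screen limit, the mean inhibition of all tested compounds plus 3 SD, cut at about 25% in these data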
RNase T1 inh: RNase T1 inhibition in TPT1 counter-screen. shares compounds with TPT1 inhibitor. RNase T1 cleavage, fluorescence polarization, 1536-well. inhibition, % at 5 µM. actives 83% (n = 2,400);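 active means inhibition above the solvent-only control well mean plus 3 SD, limit set per screening run, cut at about 23% in these data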;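 further: inhibitors block cleavage so intact labeled substrate keeps polarization high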
Target sequence (P00651 whole entry, looked up): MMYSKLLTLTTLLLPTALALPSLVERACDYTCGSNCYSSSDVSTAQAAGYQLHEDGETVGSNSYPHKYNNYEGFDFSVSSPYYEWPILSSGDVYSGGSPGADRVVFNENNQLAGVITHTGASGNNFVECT
Numbers stand for hits; – = inactive; · = not tested or not shown; + = active, no number.

SMILES	Rpn11 inh	CSN inh	HNF4A DNA FP	TPT1 inhibitor	TPT1 inh confirm	RNase T1 inh
O=C(Nc1ccc(Oc2ccccc2)cc1)c1csc([C@@H]2C[C@H](O)[C@@H](CO)O2)n1	–	–	–	·	·	·
CN(CC(=O)Nc1ccc(F)cc1)C(=O)C1CCCC1	–	–	–	·	·	·
O=C1/C(=C\c2ccc(O)cc2)SC(=S)N1Cc1ccccc1	·	–	93.9	74.8	83.4	84.4
Cc1ccc(S(=O)(=O)c2cc(C#N)c(=O)[nH]c2N)cc1	–	–	–	33	–	29
CC(C)c1ccc(NC(=O)C(c2ccccc2)N(C)C(=O)CCc2c[nH]c3ccccc23)cc1 (centres undefined)	–	–	–	–	·	·
O=C(NC1CCCC1)c1ccc(Cl)c(S(=O)(=O)N2CCCCC2)c1	–	–	–	–	·	·
COc1ccc(N(CC(=O)NCc2ccco2)S(=O)(=O)c2ccc(C)cc2)cc1OC	–	–	–	–	·	·
Cc1cccc(N2CCN(C(=O)c3ccc4c(c3)NC(=O)C(CSCc3ccc(F)cc3)N4)CC2C)c1 (centres undefined)	·	·	·	122	62	74
C[C@@H]1CN([C@@H](C)CO)C(=O)c2cc(NS(=O)(=O)c3ccc(F)cc3)ccc2O[C@@H](C)CCCCO[C@H]1CN(C)C(=O)NC1CCCCC1	–	–	–	·	·	·
COCCN(C(=O)COC(=O)c1ccc2[nH]c(C)c(C)c2c1)c1c(N)n(Cc2ccccc2)c(=O)[nH]c1=O	–	–	–	28	60	71
O=C(CCN1C(=O)/C(=C/c2ccccc2)SC1=S)Nc1ccccn1	–	–	–	–	·	·
CCOC(=O)[C@H]1[C@H]2COc3ccc(OC)cc3[C@@H]2N2C(=O)CN(CCc3c[nH]c4ccccc34)C(=O)[C@@]12C	–	–	–	·	·	·
COc1ccc(/C=N\Nc2ccc([N+](=O)[O-])cc2)c(C(=O)O)c1OC	–	–	–	38	46	60
CCN1C=C(Cc2ccc(OC)cc2)C2=C(C1)C(c1ccc(OC)cc1)C(C#N)=C(N)O2 (centres undefined)	–	–	–	43.9	26.9	34.8
C/C(=N\Nc1ccc([N+](=O)[O-])cc1)c1ccc2c(c1)OCO2	–	–	–	57	53	65
CC(SCc1ccccc1)C(=O)Nc1ccccc1 (centres undefined)	–	–	–	–	·	·
CN(C)c1ccc(/C=C/C(=O)c2cccc(Br)c2)cc1	·	–	–	99	97	94
Cc1c(O)c2c3c(cccc3c1O)C(=O)N(c1ccccc1)C2=O	–	–	–	39.2	27.4	39.7
O=c1[nH]c2ccccc2nc1/C=C(\O)c1cccs1	–	–	–	71	117	114
O=C1N(Cc2cccc(Cl)c2)C[C@@H]2C[C@@H](c3ccccn3)N3CCC[C@@]123	–	–	–	–	·	·
CCN1CCC2(CC1)C(C#N)=C(N)Oc1c2sc2nc(C)cc(C)c12	–	–	–	64.3	–	25.2
CCCc1cc2c(=O)n(NC(=O)c3nn(C)cc3[N+](=O)[O-])c(C)nc2s1	–	–	–	57	–	–
Cc1ccc2nc(N/N=C\c3ccc([N+](=O)[O-])o3)nc(-c3ccccc3)c2c1	–	–	–	52.3	49.5	44.1
COc1ccc(C2C(C#N)=C(N)Oc3cc4c(cc32)OCO4)cc1 (centres undefined)	–	–	–	–	·	·
N#C/C(=C/c1ccc(N2CCCCC2)o1)C(=O)Nc1ccc(Cl)cc1	·	–	–	186.8	191.5	173.8
SMILES	Rpn11 inh	CSN inh	HNF4A DNA FP	TPT1 inhibitor	TPT1 inh confirm	RNase T1 inh
CC(NC(=O)/C(C#N)=C/c1ccc([N+](=O)[O-])o1)c1ccccc1 (centres undefined)	–	–	–	–	·	·
CC1(C(=O)Nc2nccs2)CCN1C(=O)CC(c1ccccc1)c1ccccc1 (centres undefined)	–	–	–	·	·	·
CC1(C)Cc2c(c(N3CCOCC3)nc3sc(-c4ccc(C(=O)O)o4)c(N)c23)CO1	·	62	85	33	35	47
Clc1cccc(Cc2c(C3CCCCC3)nc3ccc(Br)cn23)c1	–	–	–	·	·	·
CC1CCc2c(sc(Nc3nc4c(F)cccc4s3)c2C(N)=O)C1 (centres undefined)	·	–	36.9	47.6	57.0	68.7
CCCc1nc2ccc([N+](=O)[O-])cc2[nH]1	–	–	–	28.9	–	–
CN1CCS/C1=C/C=C1/SC(=S)N(Cc2ccccc2)C1=O	·	–	–	171.0	169.2	156.7
Cc1ccc(C(=O)CSc2nc(-c3ccccc3)ccc2C#N)cc1	·	–	–	–	·	·
CCCCCc1nnc(NC(=O)c2ccc3nc[nH]c3c2)s1	–	–	–	·	·	·
O=C(CSC1=NS(=O)(=O)c2cc(Cl)ccc2N1)Nc1ccccc1C(F)(F)F	–	–	–	–	·	·
CCOc1ccc(-c2nn(-c3ccccc3)cc2/C=C2\SC(=S)N(Cc3ccco3)C2=O)cc1	–	–	–	–	·	·
Cn1c(CN2CCCC2)nc2cc(NC(=O)COc3ccc(Cl)cc3)ccc21	–	–	–	60	–	–
COC(=O)c1sccc1NC(=O)c1ccc(OC)cc1	–	–	–	62.7	–	–
CN(CC(=O)Nc1ccccc1C(=O)NC1CC1)Cc1ccc(Cl)s1	–	–	–	·	·	·
CCOC(=O)c1sc(-c2ccccn2)nc1C	–	–	–	–	·	·
CCOC1=C/C(=C/c2c(N)n3oc(C)cc3nc2=O)C=CC1=O	·	·	·	–	·	·
CN(C)/N=C/C=C1\CC/C(=C\c2ccc(F)c(F)c2)C1=O	–	–	–	–	·	·
Cc1ccnc2nc(C(=O)OCC(=O)c3ccc(NC(=O)CC(C)C)cc3)nn12	–	–	–	·	·	·
CC(C)c1ccc(CNc2ncccn2)cc1	–	–	–	–	·	·
OCC1(CCOc2ccccc2)CCN(Cc2ccc(OC(F)F)cc2)CC1	–	–	–	–	·	·
COc1cc(/C=C2/SC(=S)N(Cc3ccccc3)C2=O)cc(Cl)c1O	·	–	–	36.5	–	21.5
CC1CCN(CC(=O)Nc2sc3c(c2C#N)CCC3)CC1	–	–	–	39.1	–	–
CN1CCS/C1=C/C=C1\SC(=S)N(CC(=O)O)C1=O	·	–	–	168.8	180.2	166.8
N#CCC(=O)NNC(=S)NC(=O)C(c1ccccc1)c1ccccc1	–	–	–	–	·	·
O/C(=C\c1ccc2ccccc2n1)c1ccc(O)cc1O	·	–	65	98	110	108
COc1ccc(Cc2nnc(NC(=O)c3ccccc3F)s2)cc1	–	–	–	·	·	·
CCCCn1c(N)c(N(C)C(=O)C2CCCC2)c(=O)[nH]c1=O	–	–	–	·	·	·
CCSc1nnc(-c2sc3nnc(-c4ccccc4)c(-c4ccccc4)c3c2N)o1	–	–	–	42.4	42.1	51.3
